Measured values of several laboratories.
Protocols differ between the studies behind these lines.
PSMB6: Proteasome subunit beta type-6 (PSMB6, Homo sapiens, UniProt P28072)
PRKAA2: 5'-AMP-activated protein kinase catalytic subunit alpha-2 (PRKAA2, Homo sapiens, UniProt P54646)
Stromelysin-2: Stromelysin-2 (Homo sapiens, UniProt P09238)
FAP: Prolyl endopeptidase FAP (FAP, Homo sapiens, UniProt Q12884)
SGK2: Serine/threonine-protein kinase Sgk2 (SGK2, Homo sapiens, UniProt Q9HBY8)

SMILES | target | test | conditions | quantity | value
Nc1ccc(-c2nsc(=O)o2)cc1 | PSMB6 | enzyme activity, inhibitor | – | kinact/KI | 1.09 M⁻¹ s⁻¹
COc1ncccc1-c1cnn2ccc(N3CCN(C(=O)OC(C)C)CC3)nc12 | Bone morphogenetic protein receptor type-2 (BMPR2, Homo sapiens, UniProt Q13873) | binding, competition with immobilised ligand | 1 µM | remaining binding | 72%
Cc1nn(C)cc1-c1nc2c(N3CCN(Cc4ccc(Cl)cc4)CC3)c(Cl)cnc2[nH]1 | PRKAA2 | binding, competition with immobilised ligand | 1 µM | remaining binding | 0.9%
C#Cc1n[nH]c2c(-c3cn([C@@H](C)c4ccccc4)c(=O)[nH]c3=O)cc(F)cc12 | Cyclin-dependent kinase 9, with cyclin T1 (CDK9, Homo sapiens, UniProt P50750) | enzyme activity, inhibitor | 0.1 µM | inhibition | -1.8%
COc1ccc(S(=O)(=O)N(CC(=O)NO)CC(C)C)cc1 | Stromelysin-2 | enzyme activity, inhibitor | 1 µM | inhibition | 63%
Cc1cc(-c2nsc(=O)o2)c(S(C)(=O)=O)s1 | PSMB6 | enzyme activity, inhibitor | – | kinact/KI | 1.4 M⁻¹ s⁻¹
CCOC(=O)c1ccc(OC(=O)CCCCCNC(=N)N)cc1 | FAP | enzyme activity, inhibitor | 10 µM | inhibition | 29%
CCN(CC)CCCC[C@H](NC(=O)[C@H](CC(C)C)NC(=O)[C@H](C)NC(=O)[C@H](Cc1ccccc1)NC(=O)c1ccc(C(C)(C)C)cc1)C(=O)N[C@@H](CO)C(=O)OC | SP140 (Homo sapiens, UniProt Q13342) | thermal stability, DSF | 25 µM | ΔTm | 0.07 °C
N=C(N)c1ccc2cc(OC(=O)c3ccc(N=C(N)N)cc3)ccc2c1 | Dipeptidyl peptidase 4 (DPP4, Homo sapiens, UniProt P27487) | enzyme activity, inhibitor | 10 µM | inhibition | 18%
Nc1ncc(-c2nc(N3CCOCC3)nc(N3CCOCC3)n2)c(C(F)F)n1 | PRKAA2 | cell-free assay, competition with immobilised ligand | 10 µM | remaining binding | 91%
C#Cc1n[nH]c2c(-c3cn(C(C)c4ccccn4)c(=O)[nH]c3=O)cc(F)cc12 (stereo not shown) | Cyclin-dependent kinase 1, with cyclin B (CDK1, Homo sapiens, UniProt P06493) | enzyme activity, inhibitor | 1 µM | inhibition | 6.8%
CN(C)C(=O)COC(=O)Cc1ccc(OC(=O)c2ccc(NC(=N)N)cc2)cc1 | Stromelysin-2 | enzyme activity, inhibitor | 10 µM | inhibition | 29%
Cn1cc(-c2cccc(N3CCc4c(sc5c4CC(C)(C)C5)C3=O)c2CO)cc(Nc2ccncn2)c1=O | SGK2 | enzyme activity, inhibitor | 1 µM | inhibition | 3%
N#C[C@@H]1CC(F)(F)CN1C(=O)CNC(=O)c1ccnc2ccccc12 | FAP | enzyme activity, inhibitor | 10 nM | inhibition | 35%
Cn1cc(-c2cc(F)cc(N3CCn4c(cc5c4CCCC5)C3=O)c2CO)cc(Nc2ccc(N3CCN(C4COC4)CC3)cn2)c1=O | SGK2 | enzyme activity, inhibitor | 0.1 µM | inhibition | 12%
Oc1cc(Br)cc(Br)c1Oc1ccc(Br)cc1Br | Sulfotransferase 1E1 (SULT1E1, Homo sapiens, UniProt P49888) | enzyme activity, substrate | – | Km | 63.2 µM
